In data set [1] the target is T1, Monoglyceride lipase (Homo sapiens) (UniProt Q99685).
T1 sequence (whole entry): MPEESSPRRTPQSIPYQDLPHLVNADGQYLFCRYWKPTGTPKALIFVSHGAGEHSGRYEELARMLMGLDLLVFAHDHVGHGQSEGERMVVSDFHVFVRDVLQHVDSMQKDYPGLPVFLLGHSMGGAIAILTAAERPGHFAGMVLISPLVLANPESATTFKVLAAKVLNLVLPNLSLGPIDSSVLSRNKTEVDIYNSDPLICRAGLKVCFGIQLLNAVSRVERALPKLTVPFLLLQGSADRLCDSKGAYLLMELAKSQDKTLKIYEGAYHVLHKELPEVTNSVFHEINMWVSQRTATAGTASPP
The data set can be described thus: Inhibition of human recombinant MGL using 2-oleoylglycerol at 1 uM by competitive hydrolysis assay.

Data set [2] has as its target T2, Fatty-acid amide hydrolase 1 (Homo sapiens, UniProt O00519).
T2 sequence (O00519 whole entry): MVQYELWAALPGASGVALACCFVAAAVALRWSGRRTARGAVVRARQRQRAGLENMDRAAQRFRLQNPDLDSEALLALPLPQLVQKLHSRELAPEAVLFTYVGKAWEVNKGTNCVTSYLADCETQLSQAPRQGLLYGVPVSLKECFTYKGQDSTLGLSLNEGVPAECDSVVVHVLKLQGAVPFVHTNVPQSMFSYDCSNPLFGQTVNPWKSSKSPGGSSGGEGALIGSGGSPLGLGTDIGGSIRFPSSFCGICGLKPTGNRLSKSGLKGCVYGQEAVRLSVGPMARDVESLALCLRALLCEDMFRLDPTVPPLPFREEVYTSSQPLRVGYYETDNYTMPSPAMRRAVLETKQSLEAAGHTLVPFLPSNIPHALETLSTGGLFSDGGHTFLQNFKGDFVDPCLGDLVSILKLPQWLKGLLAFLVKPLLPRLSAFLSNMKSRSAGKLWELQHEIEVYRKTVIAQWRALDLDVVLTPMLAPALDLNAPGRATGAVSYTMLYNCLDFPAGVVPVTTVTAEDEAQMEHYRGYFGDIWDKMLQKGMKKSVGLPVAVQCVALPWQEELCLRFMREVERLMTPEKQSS
In words: Inhibition of human recombinant FAAH using [3H]anandamide by competitive hydrolysis assay. In outline:
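Compounds were added in DMSO, with DMSO alone as control, plus [3H]-AEA at 2 μM final, 37 °C for 10 min. The reaction was stopped on ice with cold chloroform/methanol (1:1), and the aqueous phase was counted by LSC with the buffer-only blank subtracted. IC50 is the mean of three independent experiments.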

In data set [3] the target is T1, Monoglyceride lipase (Homo sapiens). The data set can be described thus: Inhibition of human recombinant MGL using 2-oleoylglycerol at 100 uM by competitive hydrolysis assay.
The next data set deals with T3, Monoglyceride lipase (Homo sapiens, UniProt Q99685).
T3 sequence (Q99685 whole entry): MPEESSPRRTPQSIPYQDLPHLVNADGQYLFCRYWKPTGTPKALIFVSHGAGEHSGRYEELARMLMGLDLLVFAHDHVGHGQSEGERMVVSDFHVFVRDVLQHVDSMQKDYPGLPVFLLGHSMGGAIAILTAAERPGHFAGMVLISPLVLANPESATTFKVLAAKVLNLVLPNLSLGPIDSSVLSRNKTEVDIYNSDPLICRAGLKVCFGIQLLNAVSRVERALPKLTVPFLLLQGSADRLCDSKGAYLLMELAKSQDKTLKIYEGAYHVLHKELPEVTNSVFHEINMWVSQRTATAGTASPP
In words: Inhibition of human recombinant MGL using 2-oleoylglycerol by competitive hydrolysis assay. In outline: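 Compounds were added in DMSO, with DMSO as control, plus [3H]-2-oleoylglycerol at 2 μM final, 37 °C for 10 min. Ice-cold chloroform/methanol (1:1) quench, and the methanol/buffer phase was counted by LSC with the blank subtracted. Results are means of three independent assays.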

Substrate in data set [4]: C=CCCC(=O)N1C[C@@H]([C@@H](C)OC(=O)CCCc2ccccc2)C1=O
The data set can be described thus: Hydrolytic activity of human recombinant FAAH at 15 nM by liquid scintillation counting.

Substrate in data set [5]: C=CCCC(=O)N1C[C@@H]([C@@H](C)OC(=O)CCCc2ccccc2)C1=O
The data set can be described thus: Hydrolytic activity of human recombinant FAAH at 45 nM by liquid scintillation counting.

The term inhibition denotes the relative decrease from the control value, in per cent. The term IC50 denotes the midpoint of a concentration-inhibition curve. Consider `C[C@@H](OC(=O)CCCCc1ccccc1)[C@@H]1CN(C(=O)CCc2ccccc2)C1=O`, for which the inhibition in data set [1] is 0%; in data set [3] it was 100%. For the same molecule, the IC50 in data set [2] came out at 91 nM.

For the molecule `C[C@@H](O)[C@@H]1CN(C(=O)CCc2ccccc2)C1=O`, the IC50 in data set [2] is 409000 nM. In addition, the inhibition in data set [3] amounted to 8%.

Regarding `C[C@@H](OC(=O)CCCc1ccccc1)[C@@H]1CN(C(=O)CCCc2ccccc2)C1=O`, the inhibition in data set [1] turned out to be 0%; in data set [3], 100%. Besides, the IC50 in data set [2] came out at 30 nM.

On to `CC(=O)O[C@@H]1[C@@H]([C@@H](C)OC(=O)CCc2ccccc2)C(=O)N1C(=O)CCc1ccccc1`, for which the inhibition in data set [1] came out at 0%; in data set [3], 100%. For the same molecule, in data set [2], the IC50 worked out at 2020 nM.

Consider `C[C@@H](OC(=O)Cc1ccc(-c2ccccc2)cc1)[C@@H]1CNC1=O`, for which the IC50 in data set [2] worked out at 6500 nM. Besides, the inhibition in data set [3] came to 16%.

On to `C=CCCC(=O)N1C[C@@H]([C@@H](C)O)C1=O`, for which the values for the inhibition in data set [1] and in data set [3] were 8% and 89%, respectively. Besides, the 50% inhibitory concentration (IC50) in data set [2] came out at 7900 nM.

For the molecule `C[C@@H](OC(=O)CCc1ccccc1)[C@@H]1CN(C(=O)CCc2ccccc2)C1=O`, the inhibition was 0% in data set [1] and 100% in data set [3]. Besides, in data set [2], the IC50 came out at 157 nM.

Regarding `CC(=O)O[C@@H]1[C@@H]([C@@H](C)OC(=O)Cc2ccc(-c3ccccc3)cc2)C(=O)N1C(=O)CCCc1ccccc1`, the inhibition is 0% in data set [1] and 100% in data set [3]. Further, the half-maximal inhibitory concentration (IC50) in data set [2] came to 708 nM.

Regarding `CC(=O)O[C@@H]1[C@@H]([C@@H](C)OC(=O)Cc2ccc(-c3ccccc3)cc2)C(=O)N1C(=O)CCc1ccccc1`, the IC50 in data set [2] was 826 nM. Moreover, the inhibition in data set [3] worked out at 66%.

As for `C=CCCC(=O)O[C@H](C)[C@H]1C(=O)N(C(=O)CCC=C)[C@@H]1OC(C)=O`, the inhibition in data set [1] was found to be 33%; in data set [3] it was 99%. In addition, the concentration for half-maximal inhibition (IC50) in data set [2] is 1900 nM; on Monoglyceride lipase (read-out: IC50), 133 µM.

Take `CC(=O)O[C@@H]1[C@@H]([C@@H](C)O)C(=O)N1C(=O)CCc1ccccc1`: the IC50 in data set [2] stood at 224000 nM. In data set [3], the inhibition stood at 48%.

Consider `CC(=O)O[C@@H]1[C@@H]([C@@H](C)OC(=O)CCCc2ccccc2)C(=O)N1C(=O)CCc1ccccc1`, for which the inhibition was 0% in data set [1] and 100% in data set [3]. Besides, the IC50 in data set [2] was determined as 960 nM.

On to `C=CCCCC(=O)N1C[C@@H]([C@@H](C)OC(=O)CCCc2ccccc2)C1=O`, for which the IC50 in data set [2] came out at 10 nM; on Monoglyceride lipase (read-out: IC50) it was 8.51 µM. Also, the inhibition in data set [3] was 85%.

With `C=CCCC(=O)N1C[C@@H]([C@@H](C)OC(=O)Cc2ccc(-c3ccccc3)cc2)C1=O`, the IC50 in data set [2] was found to be 12 nM; at Monoglyceride lipase (read-out: IC50), 1.84 µM. The inhibition in data set [3] came to 91%.

As for `C[C@@H](OC(=O)Cc1ccc(-c2ccccc2)cc1)[C@@H]1CN(C(=O)CCCc2ccccc2)C1=O`, the IC50 in data set [2] was found to be 32 nM. In addition, the inhibition in data set [3] is 0%.

Take `CC(=O)O[C@@H]1[C@@H]([C@@H](C)OC(=O)CCc2ccccc2)C(=O)N1C(=O)CCCc1ccccc1`: the inhibition in data set [1] stood at 0%; in data set [3], 100%. The IC50 in data set [2] was found to be 5120 nM.

Take `C[C@@H](OC(=O)CCCc1ccccc1)[C@@H]1CN(C(=O)CCCCc2ccccc2)C1=O`: the IC50 in data set [2] was found to be 449 nM. Also, in data set [3], the inhibition was 39%.

Regarding `C[C@@H](OC(=O)CCCc1ccccc1)[C@@H]1CN(C(=O)CCc2ccccc2)C1=O`, the inhibition was 0% in data set [1] and 100% in data set [3]. In data set [2], the IC50 came out at 49 nM.

For the molecule `CC(=O)O[C@@H]1[C@@H]([C@@H](C)OC(=O)CCCc2ccccc2)C(=O)N1C(=O)CCCc1ccccc1`, the inhibition in data set [1] was determined as 0%; in data set [3], 100%. For the same molecule, in data set [2], the IC50 worked out at 3120 nM.

With `C=CCCC(=O)N1C[C@@H]([C@@H](C)OC(=O)CCCc2ccccc2)C1=O`, the IC50 was found to be 5 nM in data set [2] and 4.06 µM on Monoglyceride lipase (read-out: IC50). For the same molecule, the inhibition in data set [3] amounted to 89%.

Regarding `C=CCCC(=O)O[C@H](C)[C@@H]1CN(C(=O)CCC=C)C1=O`, the figures for the IC50 (in data set [2]; on Monoglyceride lipase (read-out: IC50)) were 98 nM and 23.3 µM, respectively. Moreover, in data set [3], the inhibition was 99%.

On to `C=CCCCC(=O)O[C@H](C)[C@@H]1CN(C(=O)CCC=C)C1=O`, for which the IC50 in data set [2] is 32 nM; at Monoglyceride lipase, 4.72 µM; at Monoglyceride lipase (read-out: IC50), 4.72 µM. The inhibition in data set [3] was determined as 8%.

Turning to `CC(=O)O[C@@H]1[C@@H]([C@@H](C)O)C(=O)N1C(=O)CCCc1ccccc1`, in data set [2], the IC50 was 183000 nM. Further, the inhibition in data set [3] turned out to be 61%.

As for `C[C@@H](OC(=O)CCCCc1ccccc1)[C@@H]1CN(C(=O)CCCc2ccccc2)C1=O`, the IC50 in data set [2] is 45 nM. In addition, the inhibition in data set [3] was found to be 59%.

Turning to `C[C@@H](OC(=O)Cc1ccc(-c2ccccc2)cc1)[C@@H]1CN(C(=O)CCCCc2ccccc2)C1=O`, the IC50 in data set [2] came out at 236 nM. In addition, the inhibition in data set [3] amounted to 25%.

Turning to `C=CCCCC(=O)N1C[C@@H]([C@@H](C)OC(=O)Cc2ccc(-c3ccccc3)cc2)C1=O`, the IC50 in data set [2] came out at 14 nM; on Monoglyceride lipase (read-out: IC50), 14.6 µM. Besides, the inhibition in data set [3] was 67%.

`C=CCCC(=O)N1C(=O)[C@H]([C@@H](C)O)[C@H]1OC(C)=O`: the IC50 in data set [2] is 537000 nM. Further, in data set [3], the inhibition amounted to 16%.

Consider `C[C@@H](OC(=O)CCc1ccccc1)[C@@H]1CN(C(=O)CCCc2ccccc2)C1=O`, for which the half-inhibitory concentration (IC50) in data set [2] came out at 57 nM. Moreover, the inhibition in data set [3] is 54%.

`C[C@@H](OC(=O)Cc1ccc(-c2ccccc2)cc1)[C@@H]1CN(C(=O)CCc2ccccc2)C1=O`: in data set [2], the concentration for half-maximal inhibition (IC50) was determined as 50 nM. In addition, the inhibition in data set [3] turned out to be 31%.

B1: Fatty-acid amide hydrolase 1 (Homo sapiens), O00519 (protein)
chain: MVQYELWAALPGASGVALACCFVAAAVALRWSGRRTARGAVVRARQRQRAGLENMDRAAQRFRLQNPDLDSEALLALPLPQLVQKLHSRELAPEAVLFTYVGKAWEVNKGTNCVTSYLADCETQLSQAPRQGLLYGVPVSLKECFTYKGQDSTLGLSLNEGVPAECDSVVVHVLKLQGAVPFVHTNVPQSMFSYDCSNPLFGQTVNPWKSSKSPGGSSGGEGALIGSGGSPLGLGTDIGGSIRFPSSFCGICGLKPTGNRLSKSGLKGCVYGQEAVRLSVGPMARDVESLALCLRALLCEDMFRLDPTVPPLPFREEVYTSSQPLRVGYYETDNYTMPSPAMRRAVLETKQSLEAAGHTLVPFLPSNIPHALETLSTGGLFSDGGHTFLQNFKGDFVDPCLGDLVSILKLPQWLKGLLAFLVKPLLPRLSAFLSNMKSRSAGKLWELQHEIEVYRKTVIAQWRALDLDVVLTPMLAPALDLNAPGRATGAVSYTMLYNCLDFPAGVVPVTTVTAEDEAQMEHYRGYFGDIWDKMLQKGMKKSVGLPVAVQCVALPWQEELCLRFMREVERLMTPEKQSS
As usually defined, the Vmax is the top rate of the reaction or transport when substrate is in excess. Turning to B1, the Vmax was 12.8 nmol/min/mg in data set [4] and 11.9 nmol/min/mg in data set [5].

The values above are taken from ChEMBL document CHEMBL1154678, “beta-Lactams derived from a carbapenem chiron are selective inhibitors of human fatty acid amide hydrolase versus human monoacylglycerol lipase” (J Med Chem, 2009).
